Assay results published in ChEMBL document CHEMBL4673374, “Synthesis of mitochondria-targeted coumarin-3-carboxamide fluorescent derivatives: Inhibiting mitochondrial TrxR2 and cell proliferation on breast cancer cells” (Bioorg Med Chem Lett, 2021).
Values belong to the molecule of their own block, whether it stands above or below them. Calls of active or inactive are those of the source. The calls are words filed in the database; no cut-off is given here.

Experiments:
MDA-MB-231 [1] = test: Cytotoxicity against human MDA-MB-231 cells after 48 hrs by MTT assay; type: functional, cell-based; conditions: MDA-MB-231, 48 h
In short: (§1)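 MTT viability read after 48 h exposure of three breast cancer lines and non-tumorigenic MCF-10A breast cells; IC50 reported as mean ± SD from at least three independent experiments. Butyl-TPP and tamoxifen run alongside as references. Sulforhodamine B assay used as a cross-check.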

MCF7 = test: Cytotoxicity against human MCF7 cells after 48 hrs by MTT assay; type: functional, cell-based; conditions: MCF7, 48 h; in short: as §1
MCF-10A = test: Cytotoxicity against human MCF-10A cells after 48 hrs by MTT assay; type: cell-based; in short: as §1
SK-BR-3 = test: Cytotoxicity against human SK-BR-3 cells after 48 hrs by MTT assay; type: functional, cell-based; conditions: SK-BR-3, 48 h; in short: as §1
[2] = Stability of compound in methanol-water after 3 days by HPLC-MS analysis; type: physicochemical; conditions: 72 h; time 3 day
[3] = Drug uptake in human MDA-MB-231 cells assessed as blue fluorescence after 2 hrs by flow cytometric analysis; type: ADME, cell-based; conditions: mda-mb-231, 2 h, dose 1-16 µM
In short: (§2)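 Uptake read from native blue fluorescence (λex ~420, λem ~475 nm) by flow cytometry as geometric mean intensity. Dose series read after 2 h. Time course run at 8 μM over several durations. Mean ± SD, n = 3.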

[4] = Drug uptake in human MDA-MB-231 cells assessed as blue fluorescence at 8 uM measured after 0.5 to 1.5 hrs by flow cytometric analysis; type: ADME, cell-based; conditions: mda-mb-231, 8 µM, TDE = time-dependent effect, time 0.5-1.5 hrs; in short: as §2
[5] = Drug localization in mitochondria of human MDA-MB-231 cells at 1 uM incubated for 30 mins in presence of CCCP by MTDR staining based laser confocal microscopic analysis; type: ADME; conditions: mda-mb-231, 0.5 h
MDA-MB-231 [6] = test: Induction of mitochondrial membrane potential loss in human MDA-MB-231 cells assessed as TMRE low/caspase low cells at 4 uM after 24 hrs by TMRE staining based flow cytometric analysis (reference value: 98.21%); type: functional
MDA-MB-231 [7] = test: Inhibition of TrxR activity in human MDA-MB-231 cells at 10 uM incubated for 4 hrs; type: cell-based
In short: (§3)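 MDA-MB-231 cells treated with 10 μM compound for 4 h. Total-cell and mitochondrial extracts assayed for TrxR activity with a micro oxidized thioredoxin reductase kit. Mean ± SD, n = 3.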

MDA-MB-231 [8] = test: Induction of apoptosis in human MDA-MB-231 cells assessed as late apoptotic or necrotic cells at 4 uM incubated for 48 hrs by Annexin V-FITC/PI staining based flow cytometric analysis (reference value: 3.51 %); type: functional
MDA-MB-231 [9] = test: Induction of mitochondrial membrane potential loss in human MDA-MB-231 cells assessed as TMRE low/caspase low cells at 2 uM after 24 hrs by TMRE staining based flow cytometric analysis (reference value: 98.21%); type: functional
MDA-MB-231 [10] = test: Induction of mitochondrial membrane potential loss in human MDA-MB-231 cells assessed as TMRE low/caspase low cells at 8 uM after 24 hrs by TMRE staining based flow cytometric analysis (reference value: 98.21%); type: functional
MDA-MB-231 [11] = test: Induction of mitochondrial membrane potential loss in human MDA-MB-231 cells after 24 hrs by TMRE staining based flow cytometric analysis; type: functional, cell-based; conditions: dose 2-8 µM
[12] = Drug localization in mitochondria of human MDA-MB-231 cells at 1 uM incubated for 30 mins by MTDR staining based laser confocal microscopic analysis; type: ADME; conditions: mda-mb-231, 0.5 h
MDA-MB-231 [13] = test: Induction of ROS generation in human MDA-MB-231 cells after 6 hrs by DCFH-DA staining based flow cytometric analysis; type: functional, cell-based
In short: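 MDA-MB-231 cells treated for 6 h, then intracellular ROS probed with DCFH-DA. Geometric mean fluorescence measured by flow cytometry. Mean ± SD, n = 3.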

MDA-MB-231 [14] = test: Inhibition of TrxR activity in human MDA-MB-231 cell mitochondrial extracts at 10 uM incubated for 4 hrs; conditions: Mitochondria; in short: as §3
MDA-MB-231 [15] = test: Induction of mitochondrial membrane potential loss in human MDA-MB-231 cells assessed as TMRE high cells at 2 uM after 24 hrs by TMRE staining based flow cytometric analysis (reference value: 1.79%); type: functional
MDA-MB-231 [16] = test: Induction of apoptosis in human MDA-MB-231 cells assessed as early apoptotic cells at 2 uM incubated for 48 hrs by Annexin V-FITC/PI staining based flow cytometric analysis (reference value: 2.08 %); type: functional
MDA-MB-231 [17] = test: Down regulation of TrxR expression in human MDA-MB-231 cells incubated for 48 hrs by Western blot analysis; type: functional, cell-based; conditions: dose 2-8 µM
In short: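 MDA-MB-231 cells exposed at 2, 4 and 8 μM for 48 h. TrxR2 protein detected by Western blot and quantified by gray-value scanning. Mean ± SD, n = 3.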

MDA-MB-231 [18] = test: Induction of cell death in human MDA-MB-231 cells assessed as reduction in cell viability at 2 to 8 uM preincubated with BSO for 24 hrs followed by compound addition and measured after 24 hrs MTT assay; type: functional; conditions: dose 2-8 µM
In short: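 MDA-MB-231 cells pretreated with buthionine sulfoximine (50 μM, 24 h) to deplete GSH, then exposed to test compound for a further 24 h. Viability read by MTT. Means ± SD, n = 3.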

MDA-MB-231 [19] = test: Induction of apoptosis in human MDA-MB-231 cells assessed as late apoptotic or necrotic cells at 2 uM incubated for 48 hrs by Annexin V-FITC/PI staining based flow cytometric analysis (reference value: 3.51 %); type: functional
MDA-MB-231 [20] = test: Induction of mitochondrial membrane potential loss in human MDA-MB-231 cells assessed as TMRE high cells at 4 uM after 24 hrs by TMRE staining based flow cytometric analysis (reference value: 1.79%); type: functional
MDA-MB-231 [21] = test: Induction of apoptosis in human MDA-MB-231 cells assessed as late apoptotic or necrotic cells at 8 uM incubated for 48 hrs by Annexin V-FITC/PI staining based flow cytometric analysis (reference value: 3.51 %); type: functional
MDA-MB-231 [22] = test: Induction of mitochondrial membrane depolarization in human MDA-MB-231 cells at 2 to 8 uM preincubated with BSO for 24 hrs followed by compound addition by flow cytometric analysis; type: functional; conditions: dose 2-8 µM
In short: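 MDA-MB-231 cells pretreated with 50 μM buthionine sulfoximine for 24 h to deplete GSH, then exposed to compound. Mitochondrial membrane potential determined by flow cytometry. Mean ± SD, n = 3.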

MDA-MB-231 [23] = test: Induction of cell death in human MDA-MB-231 cells assessed as reduction in cell viability preincubated with CsA for 2 hrs followed by compound addition and measured after 48 hrs by MTT assay; type: functional, cell-based
In short: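 MDA-MB-231 cells pre-incubated 2 h with cyclosporin A (2 and 4 μM), then exposed to compound for 48 h. Viability read by MTT. Mean ± SD, n = 3.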

MDA-MB-231 [24] = test: Induction of mitochondrial membrane potential loss in human MDA-MB-231 cells assessed as TMRE high cells at 8 uM after 24 hrs by TMRE staining based flow cytometric analysis (reference value: 1.79%); type: functional
MDA-MB-231 [25] = test: Induction of apoptosis in human MDA-MB-231 cells assessed as early apoptotic cells at 8 uM incubated for 48 hrs by Annexin V-FITC/PI staining based flow cytometric analysis (reference value: 2.08 %); type: functional
MDA-MB-231 [26] = test: Induction of apoptosis in human MDA-MB-231 cells assessed as early apoptotic cells at 4 uM incubated for 48 hrs by Annexin V-FITC/PI staining based flow cytometric analysis (reference value: 2.08 %); type: functional

Compound: CCCCNC(=O)c1cc2ccc(N(CC)CC)cc2oc1=O
IC50 (MDA-MB-231 [1]): > 100 µM
IC50 (MCF7): > 100 µM
IC50 (MCF-10A): > 100 µM
IC50 (SK-BR-3): > 100 µM

Compound: CCCC[P+](c1ccccc1)(c1ccccc1)c1ccccc1
IC50 (MDA-MB-231 [1]): > 100 µM
IC50 (MCF7): 57.4 µM
IC50 (MCF-10A): > 100 µM
IC50 (SK-BR-3): > 100 µM

Stabilty [2]: Unstable
Drug uptake [3]: Dose-dependent effect
Drug uptake [4]: Tde
Compound: CCN(CC)c1ccc2cc(C(=O)OCCCC[P+](c3ccccc3)(c3ccccc3)c3ccccc3)c(=O)oc2c1
IC50 (MDA-MB-231 [1]): 29.4 µM
IC50 (MCF7): 27.8 µM
IC50 (MCF-10A): 83.7 µM
IC50 (SK-BR-3): 30.9 µM

Compound: CCN(Cc1ccccc1)c1ccc2cc(C(=O)NCCCC[P+](c3ccccc3)(c3ccccc3)c3ccccc3)c(=O)oc2c1
IC50 (MDA-MB-231 [1]): 3.73 µM
IC50 (MCF7): 4.9 µM
IC50 (MCF-10A): 15.1 µM
IC50 (SK-BR-3): 2.73 µM

Compound: CC/C(=C(\c1ccccc1)c1ccc(OCCN(C)C)cc1)c1ccccc1 [TAMOXIFEN]
IC50 (MCF7): 15.2 µM
IC50 (MCF-10A): > 50 µM

Compound: CCN(CC)c1ccc2cc(C(=O)NCCCC[P+](c3ccccc3)(c3ccccc3)c3ccccc3)c(=O)oc2c1
Drug uptake [5]: Not Active
IC50 (MDA-MB-231 [1]): 3.03 µM
Activity (MDA-MB-231 [6]): 70.55%
IC50 (MCF7): 3.26 µM
Stabilty [2]: Stable
inhibition (MDA-MB-231 [7]): Active
Activity (MDA-MB-231 [8]): 24.09%
Activity (MDA-MB-231 [9]): 78.96%
Activity (MDA-MB-231 [10]): 60.63%
Activity (MDA-MB-231 [11]): Dose-dependent effect
Drug uptake [12]: Active
Activity (MDA-MB-231 [13]): Dose-dependent effect
inhibition (MDA-MB-231 [14]): Active
Activity (MDA-MB-231 [15]): 21.04%
Activity (MDA-MB-231 [16]): 1.2%
Activity (MDA-MB-231 [17]): Active
Drug uptake [3]: Dose-dependent effect
Activity (MDA-MB-231 [18]): 50%
Activity (MDA-MB-231 [19]): 14.69%
IC50 (MCF-10A): 45.3 µM
Activity (MDA-MB-231 [20]): 29.45%
Activity (MDA-MB-231 [21]): 65.07%
Activity (MDA-MB-231 [22]): 13%
Activity (MDA-MB-231 [23]): inactive
Activity (MDA-MB-231 [24]): 39.37%
Drug uptake [4]: Tde
Activity (MDA-MB-231 [25]): 1.89%
IC50 (SK-BR-3): 3.46 µM
Activity (MDA-MB-231 [26]): 6.47%
